# Calls of active or inactive are those of the source. No cut-off for these calls is given here.
# What was measured:
# [1] = biological target: T1, beta-catenin-B-cell lymphoma 9 protein complex (Homo sapiens, UniProt P35222); test: Inhibition of protein interaction between C-terminal 6x-histidine tagged full-length beta-catenin (1 to 781 residues) (unknown origin)/N-terminal biotinylated human BCL9 ( 350 to 375 residues) incubated for 1 hr by Alpha-screen competitive inhibition assay; type: protein-complex assay
# T1 sequence (P35222 whole entry): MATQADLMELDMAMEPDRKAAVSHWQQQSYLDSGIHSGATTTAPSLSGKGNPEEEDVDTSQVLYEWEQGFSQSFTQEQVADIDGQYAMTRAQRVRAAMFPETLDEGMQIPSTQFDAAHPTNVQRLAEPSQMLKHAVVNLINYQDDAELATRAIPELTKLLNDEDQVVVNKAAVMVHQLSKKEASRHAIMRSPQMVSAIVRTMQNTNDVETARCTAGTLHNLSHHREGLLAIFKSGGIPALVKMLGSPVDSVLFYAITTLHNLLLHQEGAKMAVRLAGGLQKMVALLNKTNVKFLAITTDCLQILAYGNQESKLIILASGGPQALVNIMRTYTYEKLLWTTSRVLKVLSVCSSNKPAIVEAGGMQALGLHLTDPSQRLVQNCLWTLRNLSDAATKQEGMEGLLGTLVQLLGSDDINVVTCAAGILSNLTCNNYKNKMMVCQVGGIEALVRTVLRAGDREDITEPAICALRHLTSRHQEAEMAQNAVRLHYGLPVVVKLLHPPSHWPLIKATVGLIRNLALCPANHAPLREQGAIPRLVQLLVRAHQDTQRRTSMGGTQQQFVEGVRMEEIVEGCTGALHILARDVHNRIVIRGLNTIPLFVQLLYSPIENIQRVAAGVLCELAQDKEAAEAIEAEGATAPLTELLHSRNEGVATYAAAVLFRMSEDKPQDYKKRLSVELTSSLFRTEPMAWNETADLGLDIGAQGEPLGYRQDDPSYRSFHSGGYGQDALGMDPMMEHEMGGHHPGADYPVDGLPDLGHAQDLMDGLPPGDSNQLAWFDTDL
# T1 sequence (O00512 whole entry): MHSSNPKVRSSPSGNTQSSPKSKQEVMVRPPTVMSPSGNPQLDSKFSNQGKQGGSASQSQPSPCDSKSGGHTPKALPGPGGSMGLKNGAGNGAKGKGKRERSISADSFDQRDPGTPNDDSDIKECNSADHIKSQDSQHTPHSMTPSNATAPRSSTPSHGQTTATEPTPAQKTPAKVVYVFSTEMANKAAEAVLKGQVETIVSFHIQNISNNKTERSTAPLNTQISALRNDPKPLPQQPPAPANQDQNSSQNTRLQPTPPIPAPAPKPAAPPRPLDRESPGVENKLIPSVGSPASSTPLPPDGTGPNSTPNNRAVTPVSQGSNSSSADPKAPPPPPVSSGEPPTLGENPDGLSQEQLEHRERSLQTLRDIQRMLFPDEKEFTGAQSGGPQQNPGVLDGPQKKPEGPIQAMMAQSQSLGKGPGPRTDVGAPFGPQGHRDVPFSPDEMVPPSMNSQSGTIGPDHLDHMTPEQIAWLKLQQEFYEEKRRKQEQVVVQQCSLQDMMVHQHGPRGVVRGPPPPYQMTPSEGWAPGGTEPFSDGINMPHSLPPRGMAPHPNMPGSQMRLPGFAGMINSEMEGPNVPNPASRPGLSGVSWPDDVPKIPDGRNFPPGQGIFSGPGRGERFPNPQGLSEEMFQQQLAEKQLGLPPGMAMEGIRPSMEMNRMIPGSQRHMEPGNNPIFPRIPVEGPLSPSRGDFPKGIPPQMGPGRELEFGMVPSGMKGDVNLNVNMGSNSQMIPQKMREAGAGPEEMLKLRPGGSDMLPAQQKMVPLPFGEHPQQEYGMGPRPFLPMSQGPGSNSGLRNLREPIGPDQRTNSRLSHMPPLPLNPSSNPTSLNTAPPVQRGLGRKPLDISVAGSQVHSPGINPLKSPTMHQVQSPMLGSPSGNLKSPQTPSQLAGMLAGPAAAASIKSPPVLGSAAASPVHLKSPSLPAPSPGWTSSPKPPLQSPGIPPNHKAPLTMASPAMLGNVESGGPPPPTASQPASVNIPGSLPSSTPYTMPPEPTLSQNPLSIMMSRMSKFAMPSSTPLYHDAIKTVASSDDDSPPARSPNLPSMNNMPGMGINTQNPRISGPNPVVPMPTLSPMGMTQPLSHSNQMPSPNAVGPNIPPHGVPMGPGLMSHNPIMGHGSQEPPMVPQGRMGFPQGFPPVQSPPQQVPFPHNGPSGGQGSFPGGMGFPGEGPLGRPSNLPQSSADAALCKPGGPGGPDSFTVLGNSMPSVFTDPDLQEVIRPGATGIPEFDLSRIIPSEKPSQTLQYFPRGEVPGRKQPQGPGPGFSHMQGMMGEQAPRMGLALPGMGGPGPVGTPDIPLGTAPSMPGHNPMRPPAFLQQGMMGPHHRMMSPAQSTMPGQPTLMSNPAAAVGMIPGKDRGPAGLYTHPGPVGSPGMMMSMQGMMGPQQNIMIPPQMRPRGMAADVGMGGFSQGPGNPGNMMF
# Method in brief: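 Full-length β-catenin (residues 1–781) with a C-terminal His6 tag was expressed in E. coli BL21(DE3) after IPTG induction at 20 °C. It was purified by Ni-NTA, anion-exchange and size-exclusion chromatography. For the assay, 40 nM β-catenin was preincubated for 30 min at 4 °C with 5 nM biotinylated BCL9 or 10 nM biotinylated E-cadherin. Inhibitor was then added for 1 h at 4 °C, followed by 10 μg/mL donor and acceptor beads for 1 h at 4 °C. IC50 was obtained by nonlinear fit and converted to Ki by the Nikolovska-Coleska method. Triplicate, mean ± SD.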
# SW480 [2] = test: Cytotoxicity in human SW480 cells assessed as reduction in cell viability incubated for 72 hrs by MTS assay; type: functional, cell-based; conditions: SW480, 72 h
# Method in brief: (§1)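 Cells seeded at 5 × 10^3 cells/well, kept overnight at 37 °C, then exposed to inhibitors at various concentrations for 72 h. Viability read with a freshly mixed PMS (0.92 mg/mL) : MTS (2 mg/mL) reagent at 1:19, incubated 3 h at 37 °C, A490 measured. […] Triplicate; mean ± SD.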
# SW480 [3] = test: Cytotoxic activity in human SW480 cells at 800 uM incubated for 4 hrs by LDH release assay; type: cell-based; conditions: sw480, 4 h
# Method in brief: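 SW480 cells were seeded at 2 × 10^4 cells/well and kept overnight at 37 °C. They were then exposed to a range of inhibitor concentrations for 4 h. LDH in the culture supernatant was measured with a diagnostic kit by absorbance at 490 nm. Percent cytotoxicity was calculated from experimental release against maximum release, with background subtracted. Run in triplicate.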
# HCT-116 = test: Cytotoxicity in human HCT-116 cells assessed as reduction in cell viability incubated for 72 hrs by MTS assay; type: functional, cell-based; conditions: HCT-116, 72 h; method in brief: as §1
# [4] = biological target: T1, beta-catenin-B-cell lymphoma 9 protein complex; test: Inhibition of protein interaction between beta-catenin (unknown origin)/BCL9 in human SW480 cells transfected with beta-catenin assessed as reduction in Wnt/beta-catenin transactivation incubated for 24 hrs by Wnt-responsive TOP-Flash luciferase reporter assay; type: cell-based
# [5] = biological target: T1, beta-catenin-B-cell lymphoma 9 protein complex; test: Inhibition of protein interaction between beta-catenin (unknown origin)/BCL9 in HEK293 cells transfected with beta-catenin assessed as reduction in Wnt/beta-catenin transactivation incubated for 24 hrs by Wnt-responsive TOP-Flash luciferase reporter assay; type: cell-based
# Method in brief: (§2)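 HEK293 cells were cotransfected using FuGENE6 with 45 ng TOPFlash or FOPFlash reporter, 135 ng pcDNA3.1-β-catenin and 20 ng pCMV-RL normalization reporter. After 24 h in DMEM with 10% FBS at 37 °C, inhibitors or DMSO were added for 24 h. Reporter activity was read with a dual luciferase system, normalized, and compared with DMSO-treated cells. Triplicate.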
# MDA-MB-231 = test: Cytotoxicity in human MDA-MB-231 cells assessed as reduction in cell viability incubated for 72 hrs by MTS assay; type: functional, cell-based; conditions: MDA-MB-231, 72 h
# Method in brief: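 Triple-negative breast cancer line seeded at 5 × 10^3 cells/well, held overnight at 37 °C, then exposed to inhibitor over a concentration range for 72 h. Viability read out with a fresh 1:19 mix of PMS (0.92 mg/mL) and MTS (2 mg/mL), incubated 3 h at 37 °C, A490 measured.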
# A549 = test: Cytotoxicity in human A549 cells assessed as reduction in cell viability incubated for 72 hrs by MTS assay; type: functional, cell-based; conditions: A549, 72 h; method in brief: as §1
# [6] = biological target: T2, beta-catenin-B-cell lymphoma 9 protein complex (Homo sapiens) (UniProt P35222+O00512); test: Inhibition of protein interaction between beta-catenin (unknown origin)/BCL9 in HEK293 cells transfected with beta-catenin assessed as reduction in Wnt/beta-catenin transactivation incubated for 24 hrs by Wnt-responsive FOP-Flash luciferase reporter assay; type: cell-based; method in brief: as §2
# [7] = biological target: T2, beta-catenin-B-cell lymphoma 9 protein complex (Homo sapiens); test: Inhibition of protein interaction between beta-catenin (unknown origin)/BCL9 in human HEK293 cells transfected with beta-catenin assessed as reduction in Wnt/beta-catenin transactivation incubated for 24 hrs by Wnt-responsive FOP-Flash luciferase reporter assay
# [8] = Inhibition of protein interaction between beta-catenin D145A mutant (unknown origin)/N-terminal biotinylated human BCL9 ( 350 to 375 residues) incubated for 1 hr by Alpha-screen competitive inhibition assay
# [9] = Inhibition of protein interaction between beta-catenin D145A/E155A mutant (unknown origin)/N-terminal biotinylated human BCL9 ( 350 to 375 residues) incubated for 1 hr by Alpha-screen competitive inhibition assay
# [10] = Inhibition of protein interaction between beta-catenin K181A mutant (unknown origin)/N-terminal biotinylated human BCL9 ( 350 to 375 residues) incubated for 1 hr by Alpha-screen competitive inhibition assay
Structure (SMILES),Ki [1] [µM],IC50 (SW480 [2]) [µM],Activity (SW480 [3]),IC50 (HCT-116) [µM],IC50 [4] [µM],IC50 [5] [µM],IC50 (MDA-MB-231) [µM],IC50 (A549) [µM],inhibition [6],inhibition [7],Ki [8] [µM],Ki [9] [µM],Ki [10] [µM]
Cl.Cl.O=C(Nc1ccc(O[C@H]2CCNC2)c(-c2ccc(-c3nn[nH]n3)cc2)c1)c1ccc(O[C@H]2CCNC2)c(-c2ccc(F)c(F)c2)c1,4.6,86,Non-Toxic,,,,,,,,,,
Cl.Cl.O=C(O)c1ccc(F)c(-c2cc(NC(=O)c3ccc(O[C@H]4CCNC4)c(-c4ccc(F)c(F)c4)c3)ccc2O[C@H]2CCNC2)c1,12,> 400,Non-Toxic,> 400,> 400,,,,,,,,
CS(=O)(=O)Nc1cccc(-c2cc(NC(=O)c3ccc(O[C@H]4CCNC4)c(-c4ccc(F)c(F)c4)c3)ccc2O[C@H]2CCNC2)c1.Cl.Cl,5.9,95,Non-Toxic,,,,,,,,,,
Cl.Cl.O=C(O)c1cccc(-c2cc(NC(=O)c3ccc(O[C@H]4CCNC4)c(-c4ccc(F)c(F)c4)c3)ccc2O[C@H]2CCNC2)c1,5.4,> 400,Non-Toxic,> 400,368,,,,,,,,
Cl.Cl.NS(=O)(=O)c1ccc(-c2cc(NC(=O)c3ccc(O[C@H]4CCNC4)c(-c4ccc(F)c(F)c4)c3)ccc2O[C@H]2CCNC2)cc1,5.6,220,Non-Toxic,,> 200,> 200,,,,,,,
Cl.Cl.NC(=O)c1cccc(-c2cc(NC(=O)c3ccc(O[C@H]4CCNC4)c(-c4ccc(F)c(F)c4)c3)ccc2O[C@H]2CCNC2)c1,5.6,190,Non-Toxic,,,,,,,,,,
Cl.Cl.NC(=O)c1ccc(-c2cc(NC(=O)c3ccc(O[C@H]4CCNC4)c(-c4ccc(F)c(F)c4)c3)ccc2O[C@H]2CCNC2)cc1,4.7,160,Non-Toxic,,,,,,,,,,
Fc1ccc(-c2cc(-c3cnc4cc(O[C@H]5CCNC5)c(-c5ccc(F)c(F)c5)cc4c3)ccc2O[C@H]2CCNC2)cc1,2.2,1.7,,2.2,7.9,14,3.1,7.5,Active,Active,,,
Cl.Cl.O=C(O)c1ccc(-c2cc(NC(=O)c3ccc(O[C@H]4CCNC4)c(-c4ccc(F)c(F)c4)c3)ccc2O[C@H]2CCNC2)cc1,3.7,> 400,Non-Toxic,> 400,391,,,,,,,,
Cl.Cl.O=C(Nc1ccc(O[C@H]2CCNC2)c(-c2cccc(-c3nn[nH]n3)c2)c1)c1ccc(O[C@H]2CCNC2)c(-c2ccc(F)c(F)c2)c1,1,140,Non-Toxic,190,,,92,410,,,6.5,18,4.9
CC(=O)Nc1cccc(-c2cc(NC(=O)c3ccc(O[C@H]4CCNC4)c(-c4ccc(F)c(F)c4)c3)ccc2O[C@H]2CCNC2)c1.Cl.Cl,5.2,160,Non-Toxic,,,,,,,,,,

# — ChEMBL document CHEMBL4680104, “Structure-Based Optimization of Small-Molecule Inhibitors for the β-Catenin/B-Cell Lymphoma 9 Protein-Protein Interaction” (J Med Chem, 2018)
